Source: ChEMBL document CHEMBL4004793, “Spoxazomicin D and Oxachelin C, Potent Neuroprotective Carboxamides from the Appalachian Coal Fire-Associated Isolate Streptomyces sp. RM-14-6” (J Nat Prod, 2017)
In brackets after ≈: the same amount, converted by molar mass. Activity calls are given as the source filed them. No cut-off for these calls is given here.

Assays:
Micrococcus luteus [1] = experiment: Antibacterial activity against Micrococcus luteus NRRL B-287 up to 60 uM after 16 to 48 hrs; type: functional
Procedure, shortened: (§1)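 MIC determined after 16−48 h incubation, in triplicate, following earlier published protocols; kanamycin and ampicillin as positive controls for bacteria, amphotericin B for S. cerevisiae. S. aureus, S. enterica and S. cerevisiae strains from ATCC.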

Staphylococcus aureus [2] = experiment: Antibacterial activity against Staphylococcus aureus ATCC 6538 up to 60 uM after 16 to 48 hrs; type: functional; procedure, shortened: as §1
Salmonella enterica [3] = experiment: Antibacterial activity against Salmonella enterica ATCC 10708 up to 60 uM after 16 to 48 hrs; type: functional; procedure, shortened: as §1
Saccharomyces cerevisiae [4] = experiment: Antifungal activity against Saccharomyces cerevisiae ATCC 204508 up to 60 uM after 16 to 48 hrs; type: functional; procedure, shortened: as §1
A549 [5] = experiment: Cytotoxicity against human A549 cells assessed as decrease in cell viability up to 20 uM after 48 hrs by resazurin assay; type: functional, cell-based
Procedure, shortened: (§2)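 A549 non-small-cell lung cells from ATCC, run in triplicate following earlier published protocols; actinomycin D as positive control.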

Escherichia coli = experiment: Antibacterial activity against Escherichia coli NRRL B-3708 up to 60 uM after 16 to 48 hrs; type: functional; procedure, shortened: as §1
Hippocampal neurone [6] = experiment: Neuroprotective activity against EtOH-induced damage in Sprague-Dawley rat hippocampal neuron after 48 hrs by propidium iodide uptake assay; type: functional, cell-based
Procedure, shortened: (§3)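 Organotypic hippocampal slices from 8-day-old Sprague−Dawley rats in medium with 3.74 μM propidium iodide, with or without 100 mM EtOH plus test agent at varied concentrations, 48 h. Slices then imaged for propidium iodide uptake intensity as a marker of cell damage; post hoc statistical comparison vs control and vs EtOH.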

Hippocampal neurone [7] = experiment: Neuroprotective activity against EtOH-induced damage in Sprague-Dawley rat hippocampal neuron at 0.01 to 0.10 uM after 48 hrs by propidium iodide uptake assay; type: functional, cell-based; procedure, shortened: as §3
Hippocampal neurone [8] = experiment: Neuroprotective activity against EtOH-induced damage in Sprague-Dawley rat hippocampal neuron at 0.01 uM after 48 hrs by propidium iodide uptake assay; type: functional, cell-based; procedure, shortened: as §3
A549 [9] = experiment: Cytotoxicity against human A549 cells assessed as decrease in cell viability after 48 hrs by resazurin assay; type: functional, cell-based; procedure, shortened: as §2
Staphylococcus aureus [10] = experiment: Antibacterial activity against Staphylococcus aureus ATCC 6538 after 16 to 48 hrs; type: functional; procedure, shortened: as §1
Micrococcus luteus [11] = experiment: Antibacterial activity against Micrococcus luteus NRRL B-287 after 16 to 48 hrs; type: functional; procedure, shortened: as §1
HEK293 = experiment: Modulation of unfolded protein response in HEK293 cells after 48 hrs by ASGR-Cluc secretion assay; conditions: Homo sapiens
Saccharomyces cerevisiae [12] = experiment: Antifungal activity against Saccharomyces cerevisiae ATCC 204508 after 16 to 48 hrs; type: functional; procedure, shortened: as §1
Salmonella enterica [13] = experiment: Antibacterial activity against Salmonella enterica ATCC 10708 after 16 to 48 hrs; type: functional; procedure, shortened: as §1

SMILES	Activity (Micrococcus luteus [1])	Activity (Staphylococcus aureus [2])	Activity (Salmonella enterica [3])	Activity (Saccharomyces cerevisiae [4])	Activity (A549 [5])	Activity (Escherichia coli)	further results
NC(=O)c1ccccc1O	inactive	inactive	inactive	inactive	inactive	inactive	–
C[C@@H](CO)NC(=O)c1ccccc1O	inactive	inactive	inactive	inactive	inactive	inactive	–
OC[C@@H]1COC(c2ccccc2O)=N1	inactive	inactive	inactive	inactive	inactive	inactive	Activity (Hippocampal neurone [6]): inactive
CC(=O)NCCc1ccc(O)cc1	inactive	inactive	inactive	inactive	inactive	inactive	–
CC(C)C[C@@H]1NC(=O)[C@H]2C[C@@H](O)CN2C1=O	inactive	inactive	inactive	inactive	inactive	inactive	–
N[C@@H](COC(=O)c1ccccc1O)C(=O)N[C@@H](CO)C(=O)N[C@H](CCCN(O)C=O)C(=O)NCCC(=O)N[C@@H]1CCCN(O)C1=O	inactive	inactive	inactive	inactive	inactive	inactive	Activity (Hippocampal neurone [7]): Active
NC(=O)c1ccc[nH]1	inactive	inactive	inactive	inactive	inactive	inactive	–
C[C@H](CO)NC(=O)c1ccccc1O	inactive	inactive	inactive	inactive	inactive	inactive	–
NC(=O)[C@@H]1COC(c2ccccc2O)=N1	inactive	inactive	inactive	inactive	inactive	inactive	Activity (Hippocampal neurone [8]): Active
NC(=O)Cc1ccccc1	inactive	inactive	inactive	inactive	inactive	inactive	–
CO[C@H]1CC[C@H](O[C@@H]2C[C@@H]([C@@H](C)/C=C(\C)C(=O)[C@H](C)C[C@H](C)C(=O)[O-])O[C@@]3(CC[C@@](C)([C@H]4CC[C@@H](C)[C@@]5(O[C@@H]([C@H]6O[C@@](O)(CO)[C@H](C)C[C@@H]6C)C[C@@H]5C)O4)O3)[C@@H]2C)O[C@@H]1C.[Na+]	–	–	–	–	–	–	IC50 (A549 [9]; a549): 1900 nM; MIC (Staphylococcus aureus [10]): 0.1 to 3 µM; MIC (Micrococcus luteus [11]): 0.1 to 3 µM; EC50 (HEK293): 109 nM; MIC (Saccharomyces cerevisiae [12]; Saccharomyces cerevisiae, ATCC 204508, read-out: MIC): 0.1 to 3 µM; MIC (Salmonella enterica [13]): 0.1 to 3 µM
O=C(NC(CO)CO)c1ccccc1O	inactive	inactive	inactive	inactive	inactive	inactive	–
CO[C@H]1CC[C@H](O[C@@H]2C[C@@H]([C@@H](C)/C=C(\C)C(=O)[C@H](C)C[C@H](C)C(=O)O)O[C@@]3(CC[C@@](C)([C@H]4CC[C@@H](C)[C@@]5(O[C@@H]([C@H]6O[C@@](O)(CO)[C@H](C)C[C@@H]6C)C[C@@H]5C)O4)O3)[C@@H]2C)O[C@@H]1C	–	–	–	–	–	–	IC50 (A549 [9]; Homo sapiens, A549, 48 h): 1200 nM; MIC (Staphylococcus aureus [10]; Staphylococcus aureus, ATCC 6538, read-out: MIC): 0.1 to 3 µM (≈ 0.0851 to 2.55 µg/mL); MIC (Micrococcus luteus [11]; Micrococcus luteus, NRRL B-287, read-out: MIC): 0.1 to 3 µM (≈ 0.0851 to 2.55 µg/mL); EC50 (HEK293): 38 nM; MIC (Saccharomyces cerevisiae [12]): 0.1 to 3 µM; MIC (Salmonella enterica [13]; Salmonella enterica, ATCC 10708, read-out: MIC): 0.1 to 3 µM (≈ 0.0851 to 2.55 µg/mL)
O=CN(O)CCC[C@@H](NC(=O)[C@H](CO)NC(=O)[C@@H]1COC(c2ccccc2O)=N1)C(=O)NCCC(=O)N[C@@H]1CCCN(O)C1=O	inactive	inactive	inactive	inactive	inactive	inactive	Activity (Hippocampal neurone [6]): inactive
COC(=O)C1COC(c2ccccc2O)=N1 (configuration not stated)	inactive	inactive	inactive	inactive	inactive	inactive	–
CNc1ccc(C(N)=O)cc1	inactive	inactive	inactive	inactive	inactive	inactive	–
O=CN(O)CCC[C@@H](NC(=O)[C@H](CO)NC(=O)[C@H](CO)NC(=O)c1ccccc1O)C(=O)NCCC(=O)N[C@@H]1CCCN(O)C1=O	inactive	inactive	inactive	inactive	inactive	inactive	Activity (Hippocampal neurone [6]): inactive
CC1=CC(=O)C[C@]2(C)CC[C@@H](C(C)(C)O)C[C@@H]12	inactive	inactive	inactive	inactive	–	inactive	–
